According to ChEMBL document CHEMBL1649574, “Prevalence and characterization of heterogeneous vancomycin-intermediate Staphylococcus aureus isolates from 14 cities in China” (2009):
Values after ≈ are worked out from the molar mass of the structure shown.

Key:
Assay type in all cases: functional
Staphylococcus aureus [1] = experiment: Antimicrobial activity against SCCmec type II vancomycin-intermediate Staphylococcus aureus isolate 4sy32 by agar dilution method
In short: (§1)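 Agar-dilution MICs were measured on a subset of 200 blood MRSA isolates from China. Agents: oxacillin, rifampin, gentamicin, levofloxacin, erythromycin, vancomycin, teicoplanin, tigecycline, ceftobiprole and linezolid. Phenotype came from the PAP-AUC ratio of each isolate to S. aureus Mu3 (VSSA <0.9; hVISA 0.9 to 1.3; VISA ≥1.3), read on BHI agar with 0 to 8.0 mg/liter vancomycin after 48 h at 35°C.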

Staphylococcus aureus [2] = experiment: Antimicrobial activity against SCCmec type II vancomycin-intermediate Staphylococcus aureus isolate 4sy39 by agar dilution method; in short: as §1
Staphylococcus aureus [3] = experiment: Antimicrobial activity against SCCmec type III vancomycin-intermediate Staphylococcus aureus isolate 5zjsau3 by agar dilution method; in short: as §1
Staphylococcus aureus [4] = experiment: Antimicrobial activity against SCCmec type II vancomycin-intermediate Staphylococcus aureus isolate sh06024 by agar dilution method; in short: as §1
Staphylococcus aureus [5] = experiment: Antimicrobial activity against SCCmec type III vancomycin-intermediate Staphylococcus aureus isolate gz06040 by agar dilution method; in short: as §1
Staphylococcus aureus [6] = experiment: Antimicrobial activity against SCCmec type III vancomycin-intermediate Staphylococcus aureus isolate gz06051 by agar dilution method; in short: as §1
Staphylococcus aureus [7] = experiment: Antimicrobial activity against SCCmec type II vancomycin-intermediate Staphylococcus aureus isolate 6zjsau7 by agar dilution method; in short: as §1
Staphylococcus aureus [8] = experiment: Antimicrobial activity against SCCmec type III vancomycin-intermediate Staphylococcus aureus isolate bd4768 by agar dilution method; in short: as §1
Staphylococcus aureus [9] = experiment: Antimicrobial activity against SCCmec type II vancomycin-intermediate Staphylococcus aureus isolate b2k4781 by agar dilution method; in short: as §1
Staphylococcus aureus [10] = experiment: Antimicrobial activity against SCCmec type III vancomycin-intermediate Staphylococcus aureus isolate b3k2345 by agar dilution method; in short: as §1
Staphylococcus aureus [11] = experiment: Antimicrobial activity against SCCmec type III vancomycin-intermediate Staphylococcus aureus isolate b2k3421 by agar dilution method; in short: as §1
Staphylococcus aureus [12] = experiment: Antimicrobial activity against SCCmec type III vancomycin-intermediate Staphylococcus aureus isolate b3k5923 by agar dilution method; in short: as §1
Staphylococcus aureus [13] = experiment: Antimicrobial activity against SCCmec type III vancomycin-intermediate Staphylococcus aureus isolate b4k6307 by agar dilution method; in short: as §1
Staphylococcus aureus [14] = experiment: Antimicrobial activity against SCCmec type III vancomycin-intermediate Staphylococcus aureus isolate b5k3529 by agar dilution method; in short: as §1
Staphylococcus aureus [15] = experiment: Antimicrobial activity against SCCmec type III vancomycin-intermediate Staphylococcus aureus isolate b5k3578 by agar dilution method; in short: as §1
Staphylococcus aureus [16] = experiment: Antimicrobial activity against SCCmec type III vancomycin-intermediate Staphylococcus aureus isolate b6k1642 by agar dilution method; in short: as §1
Staphylococcus aureus [17] = experiment: Antimicrobial activity against SCCmec type III vancomycin-intermediate Staphylococcus aureus isolate b6k7974 by agar dilution method; in short: as §1
Staphylococcus aureus [18] = experiment: Antimicrobial activity against SCCmec type IV vancomycin-intermediate Staphylococcus aureus isolate 06b41 by agar dilution method; in short: as §1
Staphylococcus aureus [19] = experiment: Antimicrobial activity against SCCmec type III vancomycin-intermediate Staphylococcus aureus isolate 13b16 by agar dilution method; in short: as §1
Staphylococcus aureus [20] = experiment: Antimicrobial activity against SCCmec type III vancomycin-intermediate Staphylococcus aureus isolate 11b091 by agar dilution method; in short: as §1
Staphylococcus aureus [21] = experiment: Antimicrobial activity against SCCmec type II vancomycin-intermediate Staphylococcus aureus isolate 07b63 by agar dilution method; in short: as §1
Staphylococcus aureus [22] = experiment: Antimicrobial activity against SCCmec type III vancomycin-intermediate Staphylococcus aureus isolate 15b52 by agar dilution method; in short: as §1
Staphylococcus aureus [23] = experiment: Antimicrobial activity against SCCmec type III vancomycin-intermediate Staphylococcus aureus isolate zj07028 by agar dilution method; in short: as §1
Staphylococcus aureus [24] = experiment: Antimicrobial activity against SCCmec type III vancomycin-intermediate Staphylococcus aureus isolate sh07043 by agar dilution method; in short: as §1
Staphylococcus aureus [25] = experiment: Antimicrobial activity against SCCmec type III vancomycin-intermediate Staphylococcus aureus isolate xa07029 by agar dilution method; in short: as §1
Staphylococcus aureus [26] = experiment: Antimicrobial activity against SCCmec type III vancomycin-intermediate Staphylococcus aureus isolate gz07030 by agar dilution method; in short: as §1
Staphylococcus aureus [27] = experiment: Antimicrobial activity against SCCmec type III vancomycin-intermediate Staphylococcus aureus isolate gs07022 by agar dilution method; in short: as §1

Structure (SMILES) | MIC (Staphylococcus aureus [1]) | MIC (Staphylococcus aureus [2]) | MIC (Staphylococcus aureus [3]) | MIC (Staphylococcus aureus [4]) | MIC (Staphylococcus aureus [5]) | MIC (Staphylococcus aureus [6]) | MIC (Staphylococcus aureus [7]) | MIC (Staphylococcus aureus [8]) | MIC (Staphylococcus aureus [9]) | MIC (Staphylococcus aureus [10]) | MIC (Staphylococcus aureus [11]) | MIC (Staphylococcus aureus [12]) | MIC (Staphylococcus aureus [13]) | MIC (Staphylococcus aureus [14]) | MIC (Staphylococcus aureus [15]) | MIC (Staphylococcus aureus [16]) | MIC (Staphylococcus aureus [17]) | MIC (Staphylococcus aureus [18]) | MIC (Staphylococcus aureus [19]) | MIC (Staphylococcus aureus [20]) | also measured
CC[C@H]1OC(=O)[C@H](C)[C@@H](O[C@H]2C[C@@](C)(OC)[C@@H](O)[C@H](C)O2)[C@H](C)[C@@H](O[C@@H]2O[C@H](C)C[C@H](N(C)C)[C@H]2O)[C@](C)(OC)C[C@@H](C)C(=O)[C@H](C)[C@@H](O)[C@]1(C)O [CLARITHROMYCIN] | 32 µg/mL (≈ 42.8 µM) | 32 µg/mL (≈ 42.8 µM) | 32 µg/mL (≈ 42.8 µM) | 32 µg/mL (≈ 42.8 µM) | 32 µg/mL (≈ 42.8 µM) | 64 µg/mL (≈ 85.6 µM) | > 64 µg/mL | 64 µg/mL (≈ 85.6 µM) | 64 µg/mL (≈ 85.6 µM) | 64 µg/mL (≈ 85.6 µM) | 64 µg/mL (≈ 85.6 µM) | 64 µg/mL (≈ 85.6 µM) | 16 µg/mL (≈ 21.4 µM) | 64 µg/mL (≈ 85.6 µM) | 32 µg/mL (≈ 42.8 µM) | 64 µg/mL (≈ 85.6 µM) | 64 µg/mL (≈ 85.6 µM) | 1 µg/mL (≈ 1.34 µM) | 16 µg/mL (≈ 21.4 µM) | > 64 µg/mL | MIC (Staphylococcus aureus [21]): 64 µg/mL (≈ 85.6 µM); MIC (Staphylococcus aureus [22]): 16 µg/mL (≈ 21.4 µM); MIC (Staphylococcus aureus [23]): 32 µg/mL (≈ 42.8 µM); MIC (Staphylococcus aureus [24]): > 64 µg/mL; MIC (Staphylococcus aureus [25]): 32 µg/mL (≈ 42.8 µM); MIC (Staphylococcus aureus [26]): 64 µg/mL (≈ 85.6 µM); MIC (Staphylococcus aureus [27]): 64 µg/mL (≈ 85.6 µM)
CO[C@H]1/C=C/O[C@@]2(C)Oc3c(C)c(O)c4c(O)c(c(/C=N/N5CCN(C)CC5)c(O)c4c3C2=O)NC(=O)/C(C)=C\C=C\[C@H](C)[C@H](O)[C@@H](C)[C@@H](O)[C@@H](C)[C@H](OC(C)=O)[C@@H]1C [RIFAMPIN] | 0.008 µg/mL (≈ 0.00972 µM) | 0.008 µg/mL (≈ 0.00972 µM) | 0.008 µg/mL (≈ 0.00972 µM) | > 256 µg/mL | 0.008 µg/mL (≈ 0.00972 µM) | > 256 µg/mL | 0.008 µg/mL (≈ 0.00972 µM) | 256 µg/mL (≈ 311 µM) | 0.008 µg/mL (≈ 0.00972 µM) | 0.008 µg/mL (≈ 0.00972 µM) | 0.008 µg/mL (≈ 0.00972 µM) | 256 µg/mL (≈ 311 µM) | 256 µg/mL (≈ 311 µM) | 0.5 µg/mL (≈ 0.608 µM) | 0.5 µg/mL (≈ 0.608 µM) | 16 µg/mL (≈ 19.4 µM) | 256 µg/mL (≈ 311 µM) | 0.016 µg/mL (≈ 0.0194 µM) | 0.008 µg/mL (≈ 0.00972 µM) | 0.008 µg/mL (≈ 0.00972 µM) | MIC (Staphylococcus aureus [21]): 0.008 µg/mL (≈ 0.00972 µM); MIC (Staphylococcus aureus [22]): 0.016 µg/mL (≈ 0.0194 µM); MIC (Staphylococcus aureus [23]): ≤ 0.002 µg/mL; MIC (Staphylococcus aureus [24]): 0.016 µg/mL (≈ 0.0194 µM); MIC (Staphylococcus aureus [25]): > 256 µg/mL; MIC (Staphylococcus aureus [26]): 0.004 µg/mL (≈ 0.00486 µM); MIC (Staphylococcus aureus [27]): 0.008 µg/mL (≈ 0.00972 µM)
